One assay has as its target Glutamate receptor 1 (Rattus norvegicus, UniProt P19490). Put plainly: Binding affinity towards AMPA receptor using [3H]AMPA as radioligand; Inactive.
For a further assay, the species on record is Rattus norvegicus. Nature of the assay: Percent inhibition of glutamate activity against cGMP was determined. The assay is classed as functional.
Assay [1] addresses Glutamate receptor ionotropic, kainate 3 (Rattus norvegicus, UniProt P42264). Put plainly: Binding affinity towards Ionotropic glutamate receptor kainate using [3H]-kainic acid as radioligand; Inactive.
Assay [2] in a line: In vitro binding affinity towards N-methyl-D-aspartate glutamate receptor of the glutamate receptor using [3H]CPP as radioligand in rat cerebral cortical membranes. The assay is classed as cell membranes, Membrane. The gist of the method: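 Rat brain membranes incubated with 10 nM [3H]CPP across a range of unlabeled antagonist concentrations. Specific binding was measured by centrifugation assay and expressed as percent inhibition versus concentration.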

The term Ki denotes the dissociation constant of the complex between target and ligand, obtained from inhibition or displacement. Read a low Ki as a stronger hold on the target. As usually defined, the IC50 is the concentration needed to halve the response being measured. A high value points to weaker potency in that assay.

Chain of Glutamate receptor 1 (P19490 whole entry): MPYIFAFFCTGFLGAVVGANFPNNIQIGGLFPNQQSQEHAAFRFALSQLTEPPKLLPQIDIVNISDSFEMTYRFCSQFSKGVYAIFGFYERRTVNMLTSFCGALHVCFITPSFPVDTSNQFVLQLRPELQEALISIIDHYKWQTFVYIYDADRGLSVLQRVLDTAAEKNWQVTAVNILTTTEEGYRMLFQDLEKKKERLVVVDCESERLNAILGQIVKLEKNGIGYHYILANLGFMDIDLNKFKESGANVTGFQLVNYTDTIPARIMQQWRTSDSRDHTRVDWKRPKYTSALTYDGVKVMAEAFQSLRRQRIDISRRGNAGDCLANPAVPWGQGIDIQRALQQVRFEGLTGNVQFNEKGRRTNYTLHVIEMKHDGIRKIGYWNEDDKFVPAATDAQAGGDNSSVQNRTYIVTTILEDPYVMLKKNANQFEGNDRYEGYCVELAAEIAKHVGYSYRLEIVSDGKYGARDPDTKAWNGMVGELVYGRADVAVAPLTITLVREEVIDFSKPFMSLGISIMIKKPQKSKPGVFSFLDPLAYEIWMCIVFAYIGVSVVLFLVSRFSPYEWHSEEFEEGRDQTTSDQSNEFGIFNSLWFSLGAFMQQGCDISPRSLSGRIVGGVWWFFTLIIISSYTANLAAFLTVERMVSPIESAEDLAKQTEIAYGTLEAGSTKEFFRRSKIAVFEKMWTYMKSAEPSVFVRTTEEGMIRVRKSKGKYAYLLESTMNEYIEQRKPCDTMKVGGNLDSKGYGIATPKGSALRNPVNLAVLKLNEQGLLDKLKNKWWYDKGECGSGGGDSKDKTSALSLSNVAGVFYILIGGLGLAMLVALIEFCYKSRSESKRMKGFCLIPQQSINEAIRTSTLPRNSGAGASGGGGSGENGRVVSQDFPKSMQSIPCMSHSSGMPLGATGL
Chain of Glutamate receptor ionotropic, kainate 3 (P42264 whole entry): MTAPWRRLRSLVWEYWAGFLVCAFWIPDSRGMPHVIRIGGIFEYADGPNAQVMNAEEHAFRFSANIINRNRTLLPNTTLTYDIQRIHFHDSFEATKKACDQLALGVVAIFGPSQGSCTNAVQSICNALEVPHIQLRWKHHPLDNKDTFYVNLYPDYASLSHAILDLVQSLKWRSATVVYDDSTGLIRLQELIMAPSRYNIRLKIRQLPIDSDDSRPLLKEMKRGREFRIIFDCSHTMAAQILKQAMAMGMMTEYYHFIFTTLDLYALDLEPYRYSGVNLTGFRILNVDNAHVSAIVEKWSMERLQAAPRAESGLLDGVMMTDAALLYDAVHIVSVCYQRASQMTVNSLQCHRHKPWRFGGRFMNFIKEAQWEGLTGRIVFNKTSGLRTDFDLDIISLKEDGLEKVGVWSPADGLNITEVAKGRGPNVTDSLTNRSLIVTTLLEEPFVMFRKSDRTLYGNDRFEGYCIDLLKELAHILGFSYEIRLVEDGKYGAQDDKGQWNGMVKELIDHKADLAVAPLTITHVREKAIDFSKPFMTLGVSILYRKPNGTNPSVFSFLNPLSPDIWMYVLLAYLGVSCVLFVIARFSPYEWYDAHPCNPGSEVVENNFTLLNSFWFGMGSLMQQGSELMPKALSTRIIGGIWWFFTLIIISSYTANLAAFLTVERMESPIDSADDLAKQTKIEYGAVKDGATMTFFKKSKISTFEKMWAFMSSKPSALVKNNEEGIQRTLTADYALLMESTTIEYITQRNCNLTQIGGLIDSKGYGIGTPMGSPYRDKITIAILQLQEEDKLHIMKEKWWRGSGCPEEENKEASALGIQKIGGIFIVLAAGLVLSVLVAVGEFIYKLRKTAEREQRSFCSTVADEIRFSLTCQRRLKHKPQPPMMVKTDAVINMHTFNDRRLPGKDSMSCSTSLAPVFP

As for `O=C(O)C1CN(CCCP(=O)(O)O)CCN1` (stereo not given), the Ki on Glutamate receptor 1 is > 100 µM; in assay [1] it was > 100 µM; in assay [2], 131 nM. In the assay listed under Rattus norvegicus, the IC50 stood at 0.8 µM.

In the case of `NC(CCCP(=O)(O)O)C(=O)O` (stereo not given), the results for the Ki (on Glutamate receptor 1; in assay [1]; in assay [2]) were > 100 µM, > 100 µM and 176 nM, respectively. For the same compound, the IC50 in the assay filed under Rattus norvegicus came to 5.5 µM.

Regarding `N[C@H](CC(=O)CP(=O)(O)O)C(=O)O`, the Ki at Glutamate receptor 1 is > 100 µM; in assay [1] it was > 100 µM; in assay [2], 109 nM. In the assay listed under Rattus norvegicus, half-maximal inhibition (IC50) was put at 5.9 µM.

Turning to `NC(CCCCCP(=O)(O)O)C(=O)O` (stereo not given) [AP-7], the Ki at Glutamate receptor 1 was > 100 µM; in assay [1] it was > 100 µM; in assay [2], 730 nM. The compound further registered an IC50 in the assay filed under Rattus norvegicus of 14.1 µM.

For `O=C(O)[C@@H]1C[C@H](CP(=O)(O)O)CCN1` [SELFOTEL], the Ki is > 100 µM on Glutamate receptor 1, > 100 µM in assay [1] and 99 nM in assay [2]. In the assay listed under Rattus norvegicus, this compound registered an IC50 of 1.1 µM.

The record behind these values is ChEMBL document CHEMBL1125148, “(R)-4-oxo-5-phosphononorvaline: a new competitive glutamate antagonist at the NMDA receptor complex” (J Med Chem, 1990).
